Assays:
[1] = molecular target: Fibroblast growth factor receptor 1 (Homo sapiens) (UniProt P11362); assay: Inhibition of human N-terminal GST-fused FGFR1 cytoplasmic domain (398 to 822 (end)residues) expressed in baculovirus expression system at 20 uM measured after 1 hr in presence of peptide substrate and ATP by off-chip mobility shift assay relative to control
Procedure, shortened: (§1)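 Off-chip mobility shift assay. Product and substrate peptides were separated; activity was taken as P/(P+S). Complete reaction was set as 0% inhibition and enzyme-free background as 100%. Run in triplicate, mean ± SD.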

[2] = molecular target: T1, Tyrosine-protein kinase receptor TYRO3 (Homo sapiens) (UniProt Q06418); assay: Inhibition of human N-terminal GST-fused TYRO3 cytoplasmic domain (453 to 890 (end)residues) expressed in baculovirus expression system at 20 uM measured after 1 hr in presence of peptide substrate and ATP by off-chip mobility shift assay relative to control; procedure, shortened: as §1
T1 sequence (whole entry): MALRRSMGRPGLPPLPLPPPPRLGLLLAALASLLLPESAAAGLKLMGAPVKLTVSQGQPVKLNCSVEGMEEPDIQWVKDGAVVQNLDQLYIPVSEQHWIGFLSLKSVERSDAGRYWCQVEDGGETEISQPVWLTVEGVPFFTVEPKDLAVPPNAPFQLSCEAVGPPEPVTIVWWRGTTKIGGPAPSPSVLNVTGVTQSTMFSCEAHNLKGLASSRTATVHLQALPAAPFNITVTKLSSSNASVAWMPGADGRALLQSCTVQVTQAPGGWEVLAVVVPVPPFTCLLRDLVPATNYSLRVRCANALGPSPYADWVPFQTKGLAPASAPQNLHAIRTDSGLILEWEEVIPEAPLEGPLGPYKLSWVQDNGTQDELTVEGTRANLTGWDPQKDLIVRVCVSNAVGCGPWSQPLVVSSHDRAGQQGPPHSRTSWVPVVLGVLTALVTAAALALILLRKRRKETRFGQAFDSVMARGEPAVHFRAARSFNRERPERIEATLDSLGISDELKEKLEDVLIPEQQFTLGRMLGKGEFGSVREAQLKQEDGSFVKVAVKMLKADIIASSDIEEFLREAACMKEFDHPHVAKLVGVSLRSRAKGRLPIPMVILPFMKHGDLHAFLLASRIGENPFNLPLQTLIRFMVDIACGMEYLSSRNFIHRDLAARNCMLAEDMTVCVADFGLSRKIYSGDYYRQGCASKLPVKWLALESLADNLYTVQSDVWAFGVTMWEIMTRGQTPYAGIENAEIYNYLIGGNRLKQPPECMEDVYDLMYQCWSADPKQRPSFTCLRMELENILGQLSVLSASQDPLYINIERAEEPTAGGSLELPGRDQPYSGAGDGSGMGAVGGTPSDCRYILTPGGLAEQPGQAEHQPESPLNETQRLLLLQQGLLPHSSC

[3] = molecular target: Receptor-type tyrosine-protein kinase FLT3 (Homo sapiens) (UniProt P36888); assay: Inhibition of human N-terminal GST-fused FLT3 cytoplasmic domain (564 to 993 (end)residues) expressed in baculovirus expression system at 20 uM measured after 1 hr in presence of peptide substrate and ATP by off-chip mobility shift assay relative to control; procedure, shortened: as §1
[4] = molecular target: Protein-tyrosine kinase 2-beta (Homo sapiens) (UniProt Q14289); assay: Inhibition of human full-length N-terminal GST-fused PYK2 (1 to 967 (end)residues) expressed in baculovirus expression system at 20 uM measured after 1 hr in presence of peptide substrate and ATP by off-chip mobility shift assay relative to control; procedure, shortened: as §1
[5] = Antiproliferative activity against human HCC827 Gefitinib-resistant (GR) cells assessed as reduction in cell viability measured after 72 hrs by MTS assay
[6] = Antiproliferative activity against human PC9-OR cells assessed as reduction in cell viability measured after 72 hrs by MTS assay
[7] = molecular target: T2, Tyrosine-protein kinase JAK3 (Homo sapiens) (UniProt P52333); assay: Inhibition of human N-terminal His-tagged JAK3 catalytic domain (795 to 1124 (end)residues) expressed in baculovirus expression system at 20 uM measured after 1 hr in presence of peptide substrate and ATP by off-chip mobility shift assay relative to control; procedure, shortened: as §1
T2 sequence (whole entry): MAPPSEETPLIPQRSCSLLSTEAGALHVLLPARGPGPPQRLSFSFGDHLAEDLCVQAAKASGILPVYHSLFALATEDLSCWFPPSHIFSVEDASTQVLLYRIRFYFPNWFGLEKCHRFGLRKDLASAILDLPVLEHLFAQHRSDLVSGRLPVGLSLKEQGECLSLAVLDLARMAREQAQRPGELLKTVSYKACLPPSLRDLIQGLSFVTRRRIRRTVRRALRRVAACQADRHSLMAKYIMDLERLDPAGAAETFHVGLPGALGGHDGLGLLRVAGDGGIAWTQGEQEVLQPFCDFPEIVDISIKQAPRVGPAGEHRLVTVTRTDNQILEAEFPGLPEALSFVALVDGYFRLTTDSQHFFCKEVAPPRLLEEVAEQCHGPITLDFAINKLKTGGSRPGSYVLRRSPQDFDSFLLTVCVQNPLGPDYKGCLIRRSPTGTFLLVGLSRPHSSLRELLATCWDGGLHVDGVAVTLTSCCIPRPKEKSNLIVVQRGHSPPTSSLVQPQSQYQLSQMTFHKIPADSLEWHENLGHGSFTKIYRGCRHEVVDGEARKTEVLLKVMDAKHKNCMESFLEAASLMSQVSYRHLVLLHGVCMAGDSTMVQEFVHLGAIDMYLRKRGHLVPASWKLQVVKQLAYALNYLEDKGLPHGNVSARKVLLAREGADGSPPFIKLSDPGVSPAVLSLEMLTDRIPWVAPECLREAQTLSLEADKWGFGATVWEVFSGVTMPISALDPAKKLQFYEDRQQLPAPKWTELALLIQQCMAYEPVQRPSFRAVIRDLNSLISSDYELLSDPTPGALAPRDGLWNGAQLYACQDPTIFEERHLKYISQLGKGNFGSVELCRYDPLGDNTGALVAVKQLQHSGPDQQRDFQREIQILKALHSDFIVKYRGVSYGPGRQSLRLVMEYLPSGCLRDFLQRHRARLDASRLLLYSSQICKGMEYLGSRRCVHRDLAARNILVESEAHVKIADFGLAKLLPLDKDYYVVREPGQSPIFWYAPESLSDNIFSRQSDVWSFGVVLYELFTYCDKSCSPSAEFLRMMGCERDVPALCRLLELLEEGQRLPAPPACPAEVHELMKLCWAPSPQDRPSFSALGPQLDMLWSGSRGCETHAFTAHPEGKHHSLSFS

[8] = molecular target: Ephrin type-A receptor 2 (Homo sapiens) (UniProt P29317); assay: Inhibition of EPHA2 (unknown origin) at 20 uM measured after 1 hr in presence of peptide substrate and ATP by off-chip mobility shift assay relative to control; procedure, shortened: as §1
[9] = species on record: Homo sapiens; assay: Inhibition of human full-length N-terminal His-tagged ABL (2 to 1130 (end)residues) expressed in baculovirus expression system at 20 uM measured after 1 hr in presence of peptide substrate and ATP by off-chip mobility shift assay relative to control; procedure, shortened: as §1

Chain of Protein-tyrosine kinase 2-beta (Homo sapiens) (Q14289 whole entry, looked up, the tested form may be a part): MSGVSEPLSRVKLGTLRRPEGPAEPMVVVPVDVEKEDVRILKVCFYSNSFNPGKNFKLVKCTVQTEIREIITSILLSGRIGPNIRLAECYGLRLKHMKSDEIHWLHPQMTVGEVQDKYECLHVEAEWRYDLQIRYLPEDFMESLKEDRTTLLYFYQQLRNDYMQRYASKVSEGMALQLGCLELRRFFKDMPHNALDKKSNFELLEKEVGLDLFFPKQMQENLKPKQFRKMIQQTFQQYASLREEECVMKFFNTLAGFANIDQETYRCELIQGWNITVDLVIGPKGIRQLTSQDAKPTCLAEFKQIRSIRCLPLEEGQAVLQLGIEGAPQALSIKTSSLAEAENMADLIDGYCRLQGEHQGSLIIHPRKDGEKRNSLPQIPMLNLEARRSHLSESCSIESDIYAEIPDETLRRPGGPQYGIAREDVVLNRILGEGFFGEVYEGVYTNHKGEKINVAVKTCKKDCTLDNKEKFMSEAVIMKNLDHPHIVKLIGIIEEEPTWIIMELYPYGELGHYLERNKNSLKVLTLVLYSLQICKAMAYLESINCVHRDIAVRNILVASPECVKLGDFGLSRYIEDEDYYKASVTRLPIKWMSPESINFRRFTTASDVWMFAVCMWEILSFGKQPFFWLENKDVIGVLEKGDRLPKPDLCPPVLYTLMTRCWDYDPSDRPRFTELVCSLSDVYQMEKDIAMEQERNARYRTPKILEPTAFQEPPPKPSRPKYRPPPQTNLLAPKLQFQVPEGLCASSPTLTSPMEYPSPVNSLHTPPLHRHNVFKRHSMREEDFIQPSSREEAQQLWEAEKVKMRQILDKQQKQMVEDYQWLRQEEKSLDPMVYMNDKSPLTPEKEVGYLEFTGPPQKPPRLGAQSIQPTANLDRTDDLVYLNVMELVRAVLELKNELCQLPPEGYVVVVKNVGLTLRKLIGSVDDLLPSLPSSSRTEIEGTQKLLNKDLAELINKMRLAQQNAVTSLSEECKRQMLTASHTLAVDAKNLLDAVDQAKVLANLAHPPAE
Chain of Ephrin type-A receptor 2 (Homo sapiens) (P29317 whole entry): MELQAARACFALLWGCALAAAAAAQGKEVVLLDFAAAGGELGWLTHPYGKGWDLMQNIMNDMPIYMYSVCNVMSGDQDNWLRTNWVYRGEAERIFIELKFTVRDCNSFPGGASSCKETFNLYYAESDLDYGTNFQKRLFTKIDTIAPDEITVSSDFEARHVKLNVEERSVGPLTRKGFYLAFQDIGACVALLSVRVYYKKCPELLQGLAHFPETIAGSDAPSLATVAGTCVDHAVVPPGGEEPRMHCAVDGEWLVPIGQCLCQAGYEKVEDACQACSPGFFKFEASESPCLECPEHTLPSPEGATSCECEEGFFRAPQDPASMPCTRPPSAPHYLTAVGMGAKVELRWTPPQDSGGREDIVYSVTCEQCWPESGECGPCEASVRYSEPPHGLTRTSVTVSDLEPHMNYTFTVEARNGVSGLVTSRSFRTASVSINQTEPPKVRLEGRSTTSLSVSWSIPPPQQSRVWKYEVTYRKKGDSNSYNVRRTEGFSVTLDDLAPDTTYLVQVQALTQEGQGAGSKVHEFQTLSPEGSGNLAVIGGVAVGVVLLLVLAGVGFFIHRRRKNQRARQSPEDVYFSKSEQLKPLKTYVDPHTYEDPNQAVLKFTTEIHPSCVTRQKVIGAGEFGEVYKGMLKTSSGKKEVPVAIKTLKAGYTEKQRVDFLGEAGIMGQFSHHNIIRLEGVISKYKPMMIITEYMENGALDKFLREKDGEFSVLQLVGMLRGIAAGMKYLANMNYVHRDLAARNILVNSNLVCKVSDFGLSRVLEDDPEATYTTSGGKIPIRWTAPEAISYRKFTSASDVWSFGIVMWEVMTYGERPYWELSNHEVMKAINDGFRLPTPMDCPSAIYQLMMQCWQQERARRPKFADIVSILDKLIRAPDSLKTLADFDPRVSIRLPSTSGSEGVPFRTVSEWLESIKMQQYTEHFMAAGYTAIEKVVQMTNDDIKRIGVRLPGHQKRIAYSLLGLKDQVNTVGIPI
Chain of Receptor-type tyrosine-protein kinase FLT3 (Homo sapiens) (P36888 whole entry, the tested form may be a part): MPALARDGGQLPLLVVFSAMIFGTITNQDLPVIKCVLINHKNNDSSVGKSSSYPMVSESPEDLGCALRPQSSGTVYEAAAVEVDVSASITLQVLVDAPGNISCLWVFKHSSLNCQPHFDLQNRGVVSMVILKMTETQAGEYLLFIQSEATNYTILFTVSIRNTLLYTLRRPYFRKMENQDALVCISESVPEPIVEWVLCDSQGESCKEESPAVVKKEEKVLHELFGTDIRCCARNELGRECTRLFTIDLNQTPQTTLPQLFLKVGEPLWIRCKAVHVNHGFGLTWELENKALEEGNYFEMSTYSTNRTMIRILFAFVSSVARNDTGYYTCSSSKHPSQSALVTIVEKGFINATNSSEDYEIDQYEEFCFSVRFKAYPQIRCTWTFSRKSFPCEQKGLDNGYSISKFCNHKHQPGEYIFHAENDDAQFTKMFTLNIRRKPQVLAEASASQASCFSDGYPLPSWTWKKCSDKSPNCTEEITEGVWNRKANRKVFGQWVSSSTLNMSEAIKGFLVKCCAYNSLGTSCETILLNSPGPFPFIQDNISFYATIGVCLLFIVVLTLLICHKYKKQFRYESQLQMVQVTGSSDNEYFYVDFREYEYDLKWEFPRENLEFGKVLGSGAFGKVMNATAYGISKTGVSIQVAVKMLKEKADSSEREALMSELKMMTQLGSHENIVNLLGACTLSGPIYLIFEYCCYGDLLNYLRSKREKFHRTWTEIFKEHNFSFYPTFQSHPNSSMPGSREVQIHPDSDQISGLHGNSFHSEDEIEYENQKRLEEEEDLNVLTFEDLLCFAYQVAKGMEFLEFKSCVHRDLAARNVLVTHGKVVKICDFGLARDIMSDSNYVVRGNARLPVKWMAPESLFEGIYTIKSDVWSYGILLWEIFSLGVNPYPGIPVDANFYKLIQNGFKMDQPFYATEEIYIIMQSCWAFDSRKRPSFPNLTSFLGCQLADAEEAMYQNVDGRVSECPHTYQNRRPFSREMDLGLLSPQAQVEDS
Chain of Fibroblast growth factor receptor 1 (Homo sapiens) (P11362 22-822 limits assumed): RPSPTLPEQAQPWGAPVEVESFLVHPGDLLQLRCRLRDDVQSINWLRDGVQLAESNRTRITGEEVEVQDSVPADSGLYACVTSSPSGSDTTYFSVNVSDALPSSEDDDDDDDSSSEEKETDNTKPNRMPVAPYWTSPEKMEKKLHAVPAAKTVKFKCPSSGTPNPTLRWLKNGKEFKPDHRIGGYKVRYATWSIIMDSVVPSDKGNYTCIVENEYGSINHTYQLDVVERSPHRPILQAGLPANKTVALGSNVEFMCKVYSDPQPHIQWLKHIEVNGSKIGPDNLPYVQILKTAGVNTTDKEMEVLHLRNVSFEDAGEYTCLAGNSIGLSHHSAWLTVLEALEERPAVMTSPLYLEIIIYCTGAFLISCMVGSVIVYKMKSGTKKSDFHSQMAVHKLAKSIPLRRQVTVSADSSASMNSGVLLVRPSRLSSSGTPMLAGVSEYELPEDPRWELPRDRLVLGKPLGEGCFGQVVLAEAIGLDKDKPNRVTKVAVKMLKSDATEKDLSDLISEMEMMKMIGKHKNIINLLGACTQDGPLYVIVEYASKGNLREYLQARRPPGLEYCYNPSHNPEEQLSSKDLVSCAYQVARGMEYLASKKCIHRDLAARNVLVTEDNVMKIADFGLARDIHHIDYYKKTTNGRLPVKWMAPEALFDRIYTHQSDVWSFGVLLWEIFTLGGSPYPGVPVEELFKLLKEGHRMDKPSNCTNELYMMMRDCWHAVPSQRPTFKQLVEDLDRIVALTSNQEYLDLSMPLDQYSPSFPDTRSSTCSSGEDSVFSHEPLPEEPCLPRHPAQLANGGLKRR

Compound | inhibition [1] [%] | inhibition [2] [%] | inhibition [3] [%] | inhibition [4] [%] | IC50 [5] [µM] | IC50 [6] [µM] | inhibition [7] [%] | inhibition [8] [%] | inhibition [9] [%]
Cc1ccc(NC(=O)CN2C(=O)/C(=N\NC(=O)c3cc(Br)ccc3O)c3ccc(Cl)cc32)cc1 | 71.8 | 51.3 | 71.9 | 49.7 | 5.16 | 2.27 | 76.6 | 62.5 | 
Cc1ccc(NC(=O)CN2C(=O)/C(=N\NC(=O)c3cc(Br)ccc3O)c3ccccc32)cc1 | 91.7 | 48.5 | 89.7 | 49.9 | 10.7 | 9.51 | 83.8 | 95 | 74.9
O=C(CN1C(=O)/C(=N\NC(=O)c2cc(Br)ccc2O)c2c(Br)cccc21)Nc1ccc([N+](=O)[O-])cc1 | 81.6 | 46.4 | 55.8 | 45.1 | 3.52 | 4.05 | 78.9 | 71.5 | 67.9
Cc1ccc(NC(=O)CN2C(=O)/C(=N\NC(=O)c3cc(Br)ccc3O)c3ccc(Br)cc32)cc1 | 71.4 | 39.3 | 72.6 | 48.5 | 4.34 | 2.08 | 72.4 | 69.2 | 63.5

From ChEMBL document CHEMBL6134769, “Discovery of N-substituted-2-oxoindolin benzoylhydrazines as c-MET/SMO modulators in EGFRi-resistant non-small cell lung cancer” (RSC Med Chem, 2025)
